PubChem BioAssay AID623889 (Vanderbilt Specialized Chemistry Center, 2012)
Where “and” joins values, the source holds several entries; their conditions need not be identical. Equal values may be shown once.

Biological target: Metabotropic glutamate receptor 4 (Rattus norvegicus) (UniProt P31423)
Assay: rat mGlu4 modulators, glutamate EC50 fold shift, SAR follow-up, mGlu4 lead optimization, HEK/GIRK cells, thallium flux (AID 623889)
Conditions: at 30 µM, stronger effect = higher value; for glutamate max response: measured here: glutamate maximal response with compound
Outline: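 incubation = compound pre-incubation about 2.5 min before glutamate addition | assay system = HEK cells stably co-expressing GIRK channel, M4 receptor and rat mGlu4 | technique = FluoZin-2 fluorescence thallium flux | dosing = one compound dose, 30 µM final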

Chain of Metabotropic glutamate receptor 4 (Rattus norvegicus) (P31423 whole entry, looked up): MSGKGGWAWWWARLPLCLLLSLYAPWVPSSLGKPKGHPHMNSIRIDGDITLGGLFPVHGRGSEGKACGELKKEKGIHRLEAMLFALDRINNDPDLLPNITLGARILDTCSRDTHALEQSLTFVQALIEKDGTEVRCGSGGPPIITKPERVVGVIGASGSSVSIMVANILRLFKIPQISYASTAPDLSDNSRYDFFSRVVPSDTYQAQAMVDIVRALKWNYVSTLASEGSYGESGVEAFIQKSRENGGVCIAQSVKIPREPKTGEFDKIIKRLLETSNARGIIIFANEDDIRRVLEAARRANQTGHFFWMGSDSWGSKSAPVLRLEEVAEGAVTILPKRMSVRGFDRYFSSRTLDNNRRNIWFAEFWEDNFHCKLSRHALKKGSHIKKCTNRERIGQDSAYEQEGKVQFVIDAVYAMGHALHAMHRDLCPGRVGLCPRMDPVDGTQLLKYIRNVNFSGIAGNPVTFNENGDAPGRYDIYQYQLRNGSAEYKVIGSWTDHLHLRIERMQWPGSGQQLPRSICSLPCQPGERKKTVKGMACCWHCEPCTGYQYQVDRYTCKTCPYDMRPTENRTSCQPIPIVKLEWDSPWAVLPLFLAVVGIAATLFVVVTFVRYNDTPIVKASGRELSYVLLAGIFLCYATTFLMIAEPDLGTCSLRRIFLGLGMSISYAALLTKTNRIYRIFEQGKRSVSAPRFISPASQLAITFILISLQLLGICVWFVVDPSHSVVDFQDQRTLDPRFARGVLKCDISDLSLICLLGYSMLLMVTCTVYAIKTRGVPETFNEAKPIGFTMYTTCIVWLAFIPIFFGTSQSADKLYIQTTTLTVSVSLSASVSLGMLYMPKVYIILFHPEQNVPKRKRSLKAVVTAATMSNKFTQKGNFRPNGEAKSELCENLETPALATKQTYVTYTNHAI

| SMILES | fold shift | glutamate max response |
| --- | --- | --- |
| Clc1ccc2nc(-c3ccccn3)[nH]c2c1 | 15.3 | 87.2% |
| O=C(Nc1ccc2c(c1)C(=O)NC2=O)c1ccccn1 | 2.52 | 105% |
| COc1cc2nc(-c3ccccn3)[nH]c2cc1Cl | 3.21 | 90.9% |
| O=C(Nc1cccc(Cl)c1)c1ccccn1 | 30.2 | 88.8% |
| CC(C)N(C(=O)c1ccccn1)c1cccc(Cl)c1 | 3.16 | 108% |
| O=C(Nc1ccc2cn[nH]c2c1)c1ccccn1 | 11.9 | 103% |

More lines, now with the values ahead:

| fold shift | glutamate max response | SMILES |
| --- | --- | --- |
| 6.67 | 84.3% | COc1cc(Nc2noc3cccnc23)ccc1Cl |
| 4.02 | 87.2% | Clc1cccc(Nc2ncnc3cccnc23)c1 |
| 31.1 and 22.7 and 17.8 | 90.3% and 98.5% and 99.1% | Clc1cccc(Nc2noc3cccnc23)c1 |
| 21.7 and 16.3 | 98.4% and 99.7% | FC(F)Oc1cccc(Nc2noc3cccnc23)c1 |
| 8.9 | 93.6% | Fc1cccc(Nc2noc3cccnc23)c1 |
